Experimental data from ChEMBL document CHEMBL1821649, “Synthesis, characterization of some benzazoles bearing pyridine moiety: search for novel anticancer agents” (2011).

How the values were obtained:
Type in all cases: functional
HCT-15 = assay: Antitumor activity against human HCT15 cells after 48 hrs by SRB assay; conditions: HCT-15, 48 h
Outline: (§1)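 NCI-60 human tumour cell panel run under the National Cancer Institute Drug Evaluation Branch protocol. Compounds passing a single-dose prescreen were retested on all lines at five 10-fold dilutions. Growth was expressed as percent growth of treated cells. Response parameters were GI50 (molar concentration giving 50% growth inhibition), TGI (total growth inhibition) and LC50 (median lethal concentration).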

DU-145 = assay: Antitumor activity against human DU145 cells after 48 hrs by SRB assay; conditions: DU-145, 48 h; outline: as §1
EKVX = assay: Antitumor activity against human EKVX cells after 48 hrs by SRB assay; outline: as §1
MDA-MB-468 = assay: Antitumor activity against human MDA-MB-468 cells after 48 hrs by SRB assay; conditions: MDA-MB-468, 48 h; outline: as §1
SK-OV-3 = assay: Antitumor activity against human SKOV3 cells after 48 hrs by SRB assay; conditions: SK-OV-3, 48 h; outline: as §1
OVCAR-8 = assay: Antitumor activity against human OVCAR8 cells after 48 hrs by SRB assay; conditions: OVCAR-8, 48 h; outline: as §1
[1] = Antitumor activity against human Hs 578T cells after 48 hrs by SRB assay; outline: as §1
SW-620 = assay: Antitumor activity against human SW620 cells after 48 hrs by SRB assay; conditions: SW-620, 48 h
Outline: (§2)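 NCI-60 human cancer cell line panel run under the NCI Drug Evaluation Branch protocol. Compounds were first screened at a single dose. Those meeting preset inhibition thresholds were retested at five 10-fold dilutions. Output was percent growth of treated cells, given as % growth inhibition. GI50, TGI and LC50 values were derived from the five-dose data.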

TK-10 = assay: Antitumor activity against human TK10 cells after 48 hrs by SRB assay; conditions: TK-10, 48 h; outline: as §2
SR = assay: Antitumor activity against human SR cells after 48 hrs by SRB assay; outline: as §1
MOLT-4 = assay: Antitumor activity against human MOLT4 cells after 48 hrs by SRB assay; conditions: MOLT-4, 48 h; outline: as §1
UACC-257 = assay: Antitumor activity against human UACC257 cells after 48 hrs by SRB assay; conditions: UACC-257, 48 h; outline: as §2
SNB-75 = assay: Antitumor activity against human SNB75 cells after 48 hrs by SRB assay; conditions: SNB-75, 48 h; outline: as §1
COLO 205 = assay: Antitumor activity against human COLO205 cells after 48 hrs by SRB assay; conditions: COLO 205, 48 h; outline: as §1
RXF 393 = assay: Antitumor activity against human RXF393 cells after 48 hrs by SRB assay; conditions: RXF 393, 48 h; outline: as §1
NCI-H226 = assay: Antitumor activity against human NCI-H226 cells after 48 hrs by SRB assay; conditions: NCI-H226, 48 h; outline: as §1
SK-MEL-2 = assay: Antitumor activity against human SK-MEL-2 cells after 48 hrs by SRB assay; conditions: SK-MEL-2, 48 h; outline: as §1
OVCAR-5 = assay: Antitumor activity against human OVCAR5 cells after 48 hrs by SRB assay; conditions: OVCAR-5, 48 h; outline: as §1
CAKI-1 = assay: Antitumor activity against human Caki1 cells after 48 hrs by SRB assay; conditions: CAKI-1, 48 h; outline: as §1
HCC 2998 = assay: Antitumor activity against human HCC2998 cells after 48 hrs by SRB assay; conditions: HCC 2998, 48 h; outline: as §1
NCI-H460 = assay: Antitumor activity against human NCI-H460 cells after 48 hrs by SRB assay; conditions: NCI-H460, 48 h; outline: as §1
Malme-3M = assay: Antitumor activity against human MALME-3M cells after 48 hrs by SRB assay; outline: as §1
HCT-116 = assay: Antitumor activity against human HCT116 cells after 48 hrs by SRB assay; conditions: HCT-116, 48 h; outline: as §1
SN12C = assay: Antitumor activity against human SN12C cells after 48 hrs by SRB assay; outline: as §1
KM12 = assay: Antitumor activity against human KM12 cells after 48 hrs by SRB assay; conditions: KM12, 48 h; outline: as §1
OVCAR-3 = assay: Antitumor activity against human OVCAR3 cells after 48 hrs by SRB assay; conditions: OVCAR-3, 48 h; outline: as §1
CCRF-CEM = assay: Antitumor activity against human CCRF-CEM cells after 48 hrs by SRB assay; outline: as §1
SF-539 = assay: Antitumor activity against human SF539 cells after 48 hrs by SRB assay; conditions: SF-539, 48 h; outline: as §1
NCI-H522 = assay: Antitumor activity against human NCI-H522 cells after 48 hrs by SRB assay; conditions: NCI-H522, 48 h; outline: as §1
UACC-62 = assay: Antitumor activity against human UACC62 cells after 48 hrs by SRB assay; conditions: UACC-62, 48 h; outline: as §2
SF-295 = assay: Antitumor activity against human SF295 cells after 48 hrs by SRB assay; conditions: SF-295, 48 h; outline: as §1
[2] = read-out: LC50 (the source's name)

COc1ccc(-c2c(C#N)cnc(N)c2-c2nc3cc(C)c(C)cc3[nH]2)cc1
GI50 (HCT-15): 5.81 µM | TGI (HCT-15): > 100 µM | CC50 (HCT-15; [2]): > 100 µM | GI50 (DU-145): 6.92 µM | TGI (DU-145): 23.8 µM | CC50 (DU-145; [2]): 61.8 µM | GI50 (EKVX): 15.8 µM | TGI (EKVX): > 100 µM | CC50 (EKVX; [2]): > 100 µM | GI50 (MDA-MB-468): 6.22 µM | TGI (MDA-MB-468): 23.1 µM | CC50 (MDA-MB-468; [2]): 68 µM | GI50 (SK-OV-3): 4.84 µM | LC50 (SK-OV-3): 59.6 µM | TGI (SK-OV-3): 18.4 µM | GI50 (OVCAR-8): 5.2 µM | LC50 (median lethal concentration) (OVCAR-8): > 100 µM | TGI (OVCAR-8): 26.8 µM | GI50 [1]: 5.87 µM | TGI [1]: > 100 µM | CC50 [1, 2]: > 100 µM | GI50 (SW-620): 6.76 µM | TGI (SW-620): > 100 µM | CC50 (SW-620; [2]): > 100 µM | GI50 (TK-10): 5.94 µM | TGI (TK-10): 26.4 µM | CC50 (TK-10; [2]): 99.6 µM | GI50 (SR): 5.64 µM | LC50 (median lethal concentration) (SR): > 100 µM | TGI (SR): > 100 µM | GI50 (MOLT-4): > 100 µM | LC50 (MOLT-4): > 100 µM | TGI (MOLT-4): > 100 µM | GI50 (UACC-257): 52 µM | LC50 (UACC-257): > 100 µM | TGI (UACC-257): > 100 µM | GI50 (SNB-75): 2.36 µM | LC50 (SNB-75): 32.4 µM | TGI (SNB-75): 8.19 µM | GI50 (COLO 205): 7.78 µM | LC50 (COLO 205): > 100 µM | TGI (COLO 205): 63.7 µM | GI50 (RXF 393): 6.68 µM | TGI (RXF 393): 20.4 µM | CC50 (RXF 393; [2]): 54.1 µM | GI50 (NCI-H226): 16.4 µM | TGI (NCI-H226): > 100 µM | CC50 (NCI-H226; [2]): > 100 µM | GI50 (SK-MEL-2): 10.8 µM | LC50 (median lethal concentration) (SK-MEL-2): > 100 µM | TGI (SK-MEL-2): 98 µM | GI50 (OVCAR-5): 52.4 µM | TGI (OVCAR-5): > 100 µM | CC50 (OVCAR-5; [2]): > 100 µM | GI50 (CAKI-1): 14.6 µM | TGI (CAKI-1): > 100 µM | CC50 (CAKI-1; [2]): > 100 µM | GI50 (HCC 2998): 11 µM | TGI (HCC 2998): > 100 µM | CC50 (HCC 2998; [2]): > 100 µM | GI50 (NCI-H460): 18.1 µM | LC50 (median lethal concentration) (NCI-H460): > 100 µM | TGI (NCI-H460): > 100 µM | GI50 (Malme-3M): 6 µM | LC50 (Malme-3M): > 100 µM | TGI (Malme-3M): 48.3 µM | GI50 (HCT-116): 4.63 µM | TGI (HCT-116): > 100 µM | CC50 (HCT-116; [2]): > 100 µM | GI50 (SN12C): 25.4 µM | TGI (SN12C): > 100 µM | CC50 (SN12C; [2]): > 100 µM | GI50 (KM12): 3.47 µM | TGI (KM12): > 100 µM | CC50 (KM12; [2]): > 100 µM | GI50 (OVCAR-3): 14.8 µM | TGI (OVCAR-3): 30.4 µM | CC50 (OVCAR-3; [2]): 62.2 µM | GI50 (CCRF-CEM): 25.6 µM | LC50 (CCRF-CEM): > 100 µM | TGI (CCRF-CEM): > 100 µM | GI50 (SF-539): 11.5 µM | TGI (SF-539): 41.9 µM | CC50 (SF-539; [2]): > 100 µM | LC50 (NCI-H522): > 100 µM | GI50 (UACC-62): 72.2 µM | LC50 (UACC-62): > 100 µM | TGI (UACC-62): > 100 µM | GI50 (SF-295): 6.41 µM | TGI (SF-295): 23.4 µM | CC50 (SF-295; [2]): 68.2 µM
